Measurements: the RNAGym collection of RNA variant scans (doi:10.1126/science.aae0568)
Fewer inactive variants are shown than the library holds.

B1: tRNA (parent)
chain: GUUCCGUUGGCGUAAUGGUAACGCGUCUCCCUCCUAAGGAGAAGACUGCGGGUUCGAGUCCCGUACGGAACG

Variants of: B1
Experiment: yeast fitness relative to wild type (ratio to wild type); higher = fitter; tRNA-Arg(CCU), competitive growth, 37 C, YPD
Procedure, shortened: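 Genotype frequency changes were the basis for Darwinian fitness relative to wild type. The frequencies came from 100-nucleotide paired-end sequencing of gene amplicons from the start population and each end population of pooled yeast strains with tRNA-Arg(CCU) gene variants at the native locus. Competition ran in YPD at 37°C for 24 hours in six replicates, genotypes needed ≥ 100 starting reads, and estimates < 0.5 were set to 0.5.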

| Variant | yeast fitness |
| --- | --- |
| GUUCCGUUGGCGUAAUCGUAACGCGUCUCCCUCCUAAGGAGAAGACUGAGGGUUCGAGUCCCGUACGGAACG | 0.571 |
| GUUCCGUUGGCGUAAUCGUAACGCGUCUCCCUCCUAAGGAGAAGACUGUGGGUUCGAGUCCCGUACGGAACG | 0.768 |
| GUUCCGUUGGCGUAAUCGUAACGCGUCUCCUUCCUAUGGAAAAGACUACGGGUUCGAGUCCCGUACGGAACG | ≤ 0.5 |
| GUUCCGUUGGCGUAAUCGUAACGCCUCUGCCUCCUUAGAAGAAGACUGCGGGUUCGAGUCCCGUACGGAACG | ≤ 0.5 |
| GUUCCGUUGGCGUAAUCGUAACGCGUCUCCCUCCUAAGGAGAAGACUGCGGGUUUGAGUCCCGUACACAACG | ≤ 0.5 |
| GUUCCGUUGGCGUAAUCGUAACGCGUCUCCCUCUUAAGGAGAAGACUGCGGGUUCGAGUCUCGUACAGAACG | ≤ 0.5 |
| GUUCCGUUGGCGUAAUCGUAACGCGUCUCCCUCCUAAGCAGAAGGCUGCGGGUACGAGUCCCGUACGGAACG | ≤ 0.5 |
| GUUCCGUUGGCGUAAUCGUAACGCGUCUCCCUCUUAAGGAGAAGACUGCGGGUUCGGGUCCCGUACGGAUCG | 0.558 |
| GUUCCGUUGGCGUAAUCGUAACGCGUCUACCUCCUAAGGAGAAGAUUGCGGGUUCGAGUCCCGUACGGAACG | 0.867 |
| GUUCCGUUGGCGUAAUCGUAACGCGUCUCGCUCCUAAGGAGAAGACUGCGGGUUCGAGUGCCGUACGGAACG | 0.904 |
| GUUCCGUUGGCGUAAUCCUAAAGCGUCCCCCUCCUAAGGAGAAGACUGCGGGUUCGAGUACCGUAUGGAACG | 0.677 |
| GUUCCGUUGGCGUAAUCGUAACGCGUCUCCUUCCUAAGGAGCAGACUGCGGGGUCGAGUCCCGUACGGAACG | ≤ 0.5 |
| GUUCCGUUGGCGUAAUCCUAACGCGUCUCCCUCCUAAGAAGAAGACUGCGGGUUCGCGUCCCGUACGGAACG | ≤ 0.5 |
| GUUCCGUUGGCGUAAUCGUAACCCGUCUCCCUCCUAAGGAGAUGACUGAGGGUUCGAGUCCCGUACGGAACG | 0.613 |
| GUUCCGUUGGCGUAAUCGUAACGCGUUUCCCUCCUAAGGAGAAGACUGCGGGUUCGAGUCCCGUGCGGAACG | 0.598 |
| GUUCCGUUGGCGUAAUCGUAACGCGUCUCCCUCUUAAGGAGAAGACUGCGGGUUCGAGUCCCGUACGAAACG | 0.536 |
| GUUCCGUUGGCGUAAUCGUAACGCGUCUCCCUCCUAAGGAGAAGACUGCGGGUUCGAGUACCGUACAGAACG | ≤ 0.5 |
| GUUCCGUUGGCGUAAUCGUAACGCGUCUGCCUCCUAAGAAGAAGACUGCGGGUUCGAGUCCCGUACGGAUCG | ≤ 0.5 |
| GUUCCGUUGGCGUAAUCGUAACGCGUCUCCCUACUAAGGAGAAGACUGCGGGUUCGAGUCCCGUACGGAACG | ≤ 0.5 |

| Variant | yeast fitness |
| --- | --- |
| GUUCCGUUGGCGUAAUCGUAACGCGUCUCCCUGCUAAGGAGAAGACUGCGGGUUCGAGUCCCGUACGGAACG | 0.534 |
| GUUCCGUUGGCGUAAUCGUAACGCGUCUCCCUCCUAAGGAGAAGAGUGCGGGUUCGUGUCCCAUACGGAACG | ≤ 0.5 |
| GUUCCGUUGGCGUAAUCGUAACGCGUCUCCCUCAUAAGGAGAAGACUGCGGGUUCGCGUCCCGUACGGAACG | 0.561 |
| GUUCCGUUGGCGUAAUCGUAACGCAUCUCCCUCCUAAGGAGAAGACUGAGGGUUCGAGUCCCGUACGGAACG | ≤ 0.5 |
| GUUCCGUUGGCGUAAUCGUAACGCGUCUCCCUCCUAAAGAGAAGACUGCGGGUUCGAGUCCCGUACGGAACG | 0.599 |
| GUUCCGUUGGCGUAAUCCUAAAGCGUCUCCCUCCUAAGGAGAAGACUGCGGGUUCGAGUCCCGUACGGAACG | ≤ 0.5 |
| GUUCCGUUGGCGUAAUCGUAACGCGUCUCCCUCCUAAGGAGAAGACUGCGGGUUUGAGUCCCGUACGGUUCG | ≤ 0.5 |
| GUUCCGUUGGCGUAAUCGUAACGCGUCUCCCUCCUAAGGAGAAGAUUGCGGGUUCGAGUCCCGUACGGAACG | 0.686 |
| GUUCCGUUGGCGUAAUCGUAACGCGUCUCCCUCCUAAGGAGAAGAAUGCGGGUUCGAGUCCCGUACGGAACG | 0.609 |
| GUUCCGUUGGCGUAAUCGUAACGCGUCUUCCUCCUAAGGAGAAGACUGCGGGUUCGAGUCCCGUACGGAUCG | ≤ 0.5 |
| GUUCCGUUGGCGUAAUCGUAACGCGUCUCCCUCCUAAGGAGAAGAUUGCCGGUUAGAGUCCCAUAUGGAACG | ≤ 0.5 |
| GUUCCGUUGGCGUAAUCGUAACGCGUCUUCCUCCUACGGAGAAGACUGCGGGUUCGAGUCCCGUACAGAACG | 0.575 |
| GUUCCGUUGGCGUAAUCCUAAAGCGUCUCCCUCCUAAGGAGAAGACUGCGGGUUCGAGUCUCGUACGGAACG | ≤ 0.5 |
| GUUCCGUUGGCGUAAUCGUAACGCGUCUCGCUCCUAAGGAGAAGACUGCGGGUUCGAGUCCCGUACGGAACG | 0.581 |
| GUUCCGUUGGCGUAAUCGUAACGCGUCUCGCCCCUAAGGAGAAGACUGCGGGUUCGAGUGCCAUUUGGAACG | 0.544 |
| GUUCCGUUGGCGUAAUCGUAACGCGUCUCCCUCCUAAGGAGAAGACUGGGGGUUCGAGUCACGUACGGAACG | ≤ 0.5 |
| GUUCCGUUGGCGUAAUCGUAACGCGUCUACCUCCUAAGGAGAAGACUGCGGGUUCGAGUCCCGUACGGAACG | 0.544 |
| GUUCCGUUGGCGUAAUCCUAAAGCGUCUCCCUCCUAAGGAGAAGACUGCGGGUUCGAGUACCGUACGGAACG | 0.529 |
